Results as given in ChEMBL document CHEMBL1138995, “Triaminotriazine DNA helicase inhibitors with antibacterial activity” (Bioorg Med Chem Lett, 2006).
Values after ≈ are worked out from the molar mass of the structure shown. Active and inactive are the calls of the source. The calls are words filed in the database; no cut-off is given here.

Tests used:
[1] = tested on: Escherichia coli; experiment: Antibacterial activity against tolC deficient Escherichia coli LBB925; type: functional
Outline: (§1)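 MIC by broth dilution following NCCLS standard M7-A4 for aerobically growing bacteria, reported in µg/mL. Strains were S. aureus RN4220, tolC-deficient hypersusceptible E. coli LBB925, and permeability-barrier-deficient P. aeruginosa Z61.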

[2] = tested on: Pseudomonas aeruginosa; experiment: Antibacterial activity against permeability barrier deficient Pseudomonas aeruginosa Z61; type: functional; outline: as §1
[3] = tested on: HeLa; experiment: Cytotoxicity against HeLa cells by MTS assay at 12.5 uM measured as percentage survival; type: functional, Homo sapiens
Outline: (§2)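 HeLa cells were exposed to the compound at three concentrations (12.5, 25 and 50 µM). Viability was read by MTS assay and expressed as % survival.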

[4] = tested on: HeLa; experiment: Cytotoxicity against HeLa cells by MTS assay at 25 uM measured as percentage survival; type: functional, Homo sapiens; outline: as §2
[5] = tested on: HeLa; experiment: Cytotoxicity against HeLa cells by MTS assay at 50 uM measured as percentage survival; type: functional, Homo sapiens; outline: as §2
[6] = biological target: T1, Replicative DNA helicase (Pseudomonas aeruginosa (strain ATCC 15692 / PAO1 / 1C / PRS 101 / LMG12228), UniProt Q9HUN3); experiment: Inhibition of Pseudomonas aeruginosa DnaB helicase
T1 sequence (Q9HUN3 whole entry): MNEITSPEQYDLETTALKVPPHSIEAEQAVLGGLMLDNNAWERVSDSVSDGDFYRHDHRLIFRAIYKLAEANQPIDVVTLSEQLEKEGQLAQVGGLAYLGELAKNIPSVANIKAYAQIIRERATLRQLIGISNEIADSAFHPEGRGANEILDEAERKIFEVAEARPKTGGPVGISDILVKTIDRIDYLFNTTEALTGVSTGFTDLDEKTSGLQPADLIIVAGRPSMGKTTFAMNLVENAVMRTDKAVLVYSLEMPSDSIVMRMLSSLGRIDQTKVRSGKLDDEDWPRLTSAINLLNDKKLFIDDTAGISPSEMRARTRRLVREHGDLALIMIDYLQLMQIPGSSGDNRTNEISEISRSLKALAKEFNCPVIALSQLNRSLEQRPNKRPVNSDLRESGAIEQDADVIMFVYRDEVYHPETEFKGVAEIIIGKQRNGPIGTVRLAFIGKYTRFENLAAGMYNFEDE

[7] = tested on: Staphylococcus aureus; experiment: Antibacterial activity against Staphylococcus aureus RN4220; type: functional; outline: as §1
[8] = tested on: Staphylococcus aureus; experiment: Antibacterial activity against Staphylococcus aureus infected in mouse at 0.2 mL; type: functional, organism-based

Row | Structure (SMILES) | MIC [1] [µg/mL] | MIC [2] [µg/mL] | IC50 [6] [µM] | MIC [7] [µg/mL] | Activity [3] [%] | Activity [4] [%] | Activity [5] [%] | Activity [8]
1 | O=[N+]([O-])c1ccc(Nc2nc(NCCN3CCOCC3)nc(Nc3ccc(Cl)cc3)n2)cc1 | > 128 | > 128 | 5 | 4 (≈ 8.49 µM) | 78 | 19 | 10 | inactive
2 | Clc1cccc(Nc2nc(Nc3cccc(Cl)c3)nc(Nc3cccc(Cl)c3)n2)c1 | > 128 | > 128 | 31 | > 128 | 74 | 83 | 64 | –
3 | Clc1ccc(Nc2nc(NCCN3CCOCC3)nc(Nc3ccc(Cl)cc3)n2)cc1 | > 128 | > 128 | 20 | 4 (≈ 8.69 µM) | 103 | 90 | 6 | inactive
4 | Fc1ccc(Nc2nc(Nc3ccc(F)c(F)c3)nc(N3CCN(Cc4ccccc4)CC3)n2)cc1F | > 128 | > 128 | 6 | > 128 | 96 | 99 | 97 | –
5 | Fc1ccc(Nc2nc(Nc3ccc(F)c(F)c3)nc(N3CCN(CCOc4ccccc4)CC3)n2)cc1F | > 128 | > 128 | 5 | > 128 | 97 | 100 | 99 | –
6 | CN1CCN(c2nc(Nc3ccc(F)cc3)nc(Nc3ccc(F)cc3)n2)CC1 | 16 (≈ 40.3 µM) | > 128 | 22 | 32 (≈ 80.5 µM) | 100 | 64 | 11 | –
7 | OCCN1CCN(c2nc(Nc3ccc(F)c(F)c3)nc(Nc3ccc(F)c(F)c3)n2)CC1 | 16 (≈ 34.5 µM) | > 128 | 18 | 16 (≈ 34.5 µM) | 80 | 91 | 47 | –
8 | COc1ccc(Nc2nc(NCCN3CCOCC3)nc(Nc3ccc(OC)cc3)n2)cc1 | – | – | > 100 | – | – | – | – | –
9 | CC(C)CN1CCN(c2nc(Nc3ccc(F)c(F)c3)nc(Nc3ccc(F)c(F)c3)n2)CC1 | > 128 | > 128 | 5 | 4 (≈ 8.41 µM) | 99 | 99 | 86 | –

More lines, main results first:

Row | MIC [1] [µg/mL] | MIC [2] [µg/mL] | IC50 [6] [µM] | MIC [7] [µg/mL] | Structure (SMILES) | Activity [3] [%] | Activity [4] [%] | Activity [5] [%] | Activity [8]
10 | 32 (≈ 74.9 µM) | > 128 | 23 | 64 (≈ 150 µM) | OCCN1CCN(c2nc(Nc3ccc(F)cc3)nc(Nc3ccc(F)cc3)n2)CC1 | 101 | 104 | 51 | –
11 | 16 (≈ 34.5 µM) | > 128 | 19 | 16 (≈ 34.5 µM) | Fc1ccc(Nc2nc(NCCN3CCOCC3)nc(Nc3ccc(F)c(F)c3)n2)cc1F | 101 | 91 | 47 | –
12 | – | – | > 100 | – | Fc1ccc(Nc2nc(NCCN3CCOCC3)nc(Nc3ccc(F)cc3)n2)cc1 | – | – | – | –
13 | 16 (≈ 37.6 µM) | > 128 | 65 | 64 (≈ 150 µM) | Clc1ccc(Nc2nc(NCCN3CCOCC3)nc(Nc3ccccc3)n2)cc1 | 98 | 74 | 14 | –
14 | > 64 | > 64 | 6 | > 64 | CC(=O)c1ccc(Nc2nc(Nc3ccc(Br)cc3)nc(Nc3ccc(Br)cc3)n2)cc1 | – | – | – | –
15 | – | – | > 100 | – | c1ccc(Nc2nc(NCCN3CCOCC3)nc(Nc3ccccc3)n2)cc1 | – | – | – | –
